Assay outcomes from PubChem.
Shown are actives, neighbours in structure and some others; about 2.8% of the full set was active somewhere.
NPY1 pot ag – human NPY-Y1 potentiation or agonism, primary screen | P25929 | NPY-Y1 expressing cells, potentiator/agonist activation | activation, % at 3.6 µM | 220,000 compounds, 0.37% hits | AID 1304; in the data active = activation above about 33%, passing the limit was not always enough;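 note: cells stimulated with NPY at EC10 then isoproterenol at EC100; 0% = low agonist plus stimulus and 100% = saturating agonist plus stimulus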
EP2 antag – blocks the human prostaglandin E2 receptor EP2 | P43116 | C6 glioma cells expressing human EP2, cAMP TR-FRET; cells stimulated with saturating PGE2 | AID 1422 | inhibition, % at 25 µM | 260,000 compounds, 0.52% hits;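 active = percent inhibition above 40 after rounding to a whole number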;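 note: rat C6 glioma host cells with rolipram phosphodiesterase inhibitor present; the protocol text gives 20 µM as final concentration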
Target sequence (P43116 whole entry, looked up): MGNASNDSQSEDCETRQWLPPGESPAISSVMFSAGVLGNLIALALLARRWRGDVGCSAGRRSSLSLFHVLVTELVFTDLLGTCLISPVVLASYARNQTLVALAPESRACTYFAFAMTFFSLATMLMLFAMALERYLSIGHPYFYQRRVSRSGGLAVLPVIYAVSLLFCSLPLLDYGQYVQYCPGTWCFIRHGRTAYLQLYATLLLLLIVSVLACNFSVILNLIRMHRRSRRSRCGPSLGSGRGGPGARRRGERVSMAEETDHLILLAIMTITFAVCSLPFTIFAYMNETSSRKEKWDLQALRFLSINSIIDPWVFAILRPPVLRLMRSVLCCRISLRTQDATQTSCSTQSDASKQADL
NPY Y1 blocker – antagonists of human neuropeptide Y receptor Y1 | AID 1040 | inhibition, % at 3.6 µM | P25929 | HEK293-CNG Y1 cells, membrane potential fluorescence; NPY at EC95, then isoproterenol | 200,000 compounds, 1% hits;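 active = inhibition above the campaign mean inhibition of all tested compounds plus 3 SD, cut at about 20% in these data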;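 note: 0% = DMSO wells given NPY plus isoproterenol and 100% = isoproterenol alone without NPY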
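Assay system: HEK293 cells with Y1 receptor plus CNG channel | Probe or stimulus: NPY (25 nM), isoproterenol (1 µM), Ro 20-1724 (25 µM) | Timing: Compound incubation 1 h at room temperature, readout 45 min post-stimulation | Measured by: Membrane-potential fluorescent dye readout | Benchmarks: High control isoproterenol alone, low control NPY with isoproterenol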
NPY-Y2 PAM-ag – potentiates or activates human NPY-Y2 receptor; AID 1359; cells expressing NPY-Y2, potentiator/agonist read-out; 220,000 compounds, 0.45% hits; activation, % at 3.6 µM; in the data active = activation above about 27%;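 note: cells stimulated with NPY near EC25 plus isoproterenol at EC100; 0% = vehicle plus submaximal agonist and 100% = vehicle plus saturating agonist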
Target sequence (P49146 whole entry, looked up): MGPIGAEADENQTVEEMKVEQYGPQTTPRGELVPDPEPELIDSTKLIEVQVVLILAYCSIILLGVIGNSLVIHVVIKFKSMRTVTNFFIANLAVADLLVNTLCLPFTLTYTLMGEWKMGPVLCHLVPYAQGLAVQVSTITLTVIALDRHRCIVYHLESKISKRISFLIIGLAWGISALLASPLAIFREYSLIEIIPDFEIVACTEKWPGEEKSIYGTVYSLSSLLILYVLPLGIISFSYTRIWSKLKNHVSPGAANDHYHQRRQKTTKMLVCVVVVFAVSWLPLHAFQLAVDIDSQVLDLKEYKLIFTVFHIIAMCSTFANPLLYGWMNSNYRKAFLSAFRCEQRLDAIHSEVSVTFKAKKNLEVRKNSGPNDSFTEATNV
NPY-Y2 antag – blocks the human neuropeptide Y Y2 receptor. P49146. NPY-Y2 expressing cells, antagonist mode. 140,000 compounds, 0.99% hits. AID 793. inhibition, % at 2.7 µM; in the data active = inhibition above about 17%;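 note: 0% = vehicle with agonist challenge and 100% = reference antagonist with challenge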
EP2 mod – modulates human prostaglandin E2 receptor EP2 signaling. P43116. EP2-expressing cells, cAMP HTRF FRET, PGE2 co-stimulation. induction, % at 25 µM. 260,000 compounds, 0.83% hits. AID 940;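 active = compounds whose cAMP rise, as percent of the full-agonist control response, exceeds 60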;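 note: rat C6 glioma line stably carrying human EP2 under a CMV promoter; the protocol text gives 20 µM as final concentration; 100% = response of wells given 1 µM PGE2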
EP2 cAMP induct – EP2 receptor cAMP induction, counter-screens negative | shares compounds with EP2 mod | calls only at 20 µM (by protocol) | 1,300 compounds, 47% hits | C6 glioma EP2 cells, cAMP HTRF induction; plus low (about EC15) PGE2 agonist;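 active = cAMP induction above 50% in the main assay while under 30% in all four parallel counter assays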;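 note: rat C6 glioma cells stably expressing human EP2 receptor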
Starred values were filed as active, the others as inactive; i = inactive; · = no result shown; + = active, no number; ! = not active in a repeat.

SMILES | NPY1 pot ag | EP2 antag | NPY Y1 blocker | NPY-Y2 PAM-ag | NPY-Y2 antag | EP2 mod | EP2 cAMP induct
Cc1ccc(S(=O)(=O)n2c3ccc(F)cc3c3nc(C)sc32)cc1 | 7 | 5 | 9 | 6 | 2 | 95* | +
O=C(C(c1ccccc1)c1ccccc1)N1CCCc2ccccc21 | -14 | 17 | 8 | 7 | 8 | 78* | +
CC(C)c1ccc2[nH]c(O)c(N=NC(=O)c3cccc(S(=O)(=O)Nc4ccc(Cl)cc4)c3)c2c1 | 5 | 2 | 0 | 18 | · | 7 | ·
COc1cc(/C=N/NC(N)=S)ccc1OCC(=O)Nc1ccc(C)c(C)c1 | -6 | 12 | -2 | -9 | -3 | -14 | ·
O=C(COc1cccc2ccccc12)N1c2ccccc2CCc2ccccc21 | 16 | 11 | 3 | -6 | 2 | 66* | +
CCOc1cc(/C=N/NC(N)=O)ccc1OC(=O)c1ccc(C)cc1 | 2 | · | -2 | 7 | 2 | 66* | i
CC(C)(C)c1ncc(C(=O)NC(c2ccccc2)c2cccnc2)cn1 (centres undefined) | · | -1 | · | · | · | 2 | ·
C=CCn1c(=O)c(C(=O)NCCc2ccccc2)c(O)c2ccccc21 | -9 | 8 | 6 | -4 | 8 | 67* | i
O=C(O)c1ccccc1C(=O)NCCc1ccncc1 | · | 5 | · | · | · | -5 | ·
O=C(Nc1ccccc1Oc1ccccc1)c1ccc(Br)o1 | -19 | 20 | 3 | -11 | 8 | 64* | +
COc1ccc(-c2cn(-c3ccc(OC)cc3)c3[n+]2-c2ccccc2CC3)cc1 | -25 | 3 | 8 | 16 | 5 | -13 | ·
CC1=CCc2c(cc3oc(C)cc(=O)c3c2O)OC1 | · | 4 | · | · | · | 52 | i
COc1ccc(NS(=O)(=O)c2ccc(OC)c(OC)c2)cc1OC | 9 | 9 | 0 | 0 | 2 | 17 | ·
COc1ccccc1CN(C)CC(=O)Nc1ccccc1-c1ccccc1 | 2 | 8 | 15 | -9 | · | 71* | +
CCCCn1c(-c2csc(CCC)c2)n[nH]c1=S | -8 | 15 | 6 | -16 | · | 59 | i
COc1ccc(S(=O)(=O)N(Cc2cccs2)C2CCCC2)cc1 | -5 | 5 | 6 | -16 | 8 | 81* | +
N#CC(C#N)=C1C=CC=CN1/C(=C\c1ccccc1Cl)C(=O)c1ccccc1 | -27 | 24 | -5 | -8 | 8 | -30 | ·
Cn1c(=O)c2c(nc(N3CCN(CCO)CC3)n2Cc2cccc3ccccc23)n(C)c1=O | · | 17 | · | · | · | -6 | ·
Cc1ccc(-c2nn3c(C)nnc3s2)cc1NCc1c(F)cccc1Cl | -13 | 19 | -1 | 8 | 3 | 66* | i
Cc1cccc(/C(N)=N/OC(=O)COc2ccc(Cl)c(C)c2)c1 | 1 | 11 | -3 | 16 | 11 | -12 | ·
C/C(=C\c1ccccc1)C(=O)N1CCN(c2cccc(C(F)(F)F)c2)CC1 | -5 | 5 | 15 | -22 | 12 | -55 | ·
COc1cc(-c2nc(-c3cccc(C)c3)no2)cc(OC)c1OC | -33 | 16 | 6 | -18 | 3 | 61* | i
CC1(C)Cc2ccccc2/C(=C/C(=O)N2CCOCC2)N1 | · | 15 | · | · | · | 0 | ·
COc1ccc(N2C(=O)N(Cc3ccc(C)cc3)c3ccccc3S2(=O)=O)cc1 | 24 | 4 | -2 | 9 | · | 79* | +
Nc1ccc(S(=O)(=O)c2cccc(N)c2)cc1 | 5 | 6 | 0 | 14 | 0 | -7 | ·
SMILES | NPY1 pot ag | EP2 antag | NPY Y1 blocker | NPY-Y2 PAM-ag | NPY-Y2 antag | EP2 mod | EP2 cAMP induct
CCCOc1cccc(/C(O)=C2/C(=O)C(=O)N(Cc3cccnc3)C2c2cccnc2)c1 (centres undefined) | · | 7 | · | · | · | -19 | ·
CCCn1c(Nc2nc3ccccc3n2C)nc2ccccc21 | -5 | 8 | 1 | -8 | 2 | 71* | i
CCSc1nnc(NC(=O)NC(C)(C(F)(F)F)C(F)(F)F)s1 | 1 | 5 | -2 | 11 | 1 | -10 | ·
CCc1cc2ccc(C)cc2nc1SCC(=O)Nc1c(C)cccc1C | · | 23 | · | · | · | 24 | ·
COc1cc(NS(=O)(=O)c2ccc(NC(=S)NC(=O)/C=C/c3ccc(OC)c(OC)c3)cc2)ncn1 | -4 | 17 | 2 | -6 | · | -91 | ·
CO/N=C/C(=N\Nc1ccccc1)C(=O)c1ccccc1 | 3 | 2 | 14 | -2 | · | 84* | +
Cc1ccc(C2(O)CCN(Cc3cc(Cl)c4c(c3)OCO4)CC2)cc1 | · | 3 | · | · | · | -70 | ·
O=C(N/N=C/c1ccc[nH]1)c1ccccc1OCc1ccccc1Cl | -20 | 8 | 3 | -5 | · | 66* | +
C=CCn1c2cc(C)sc2c2cnn(Cn3nnc4ccccc43)c(=O)c21 | · | · | · | · | · | -4 | ·
COc1cccc(-c2nc(N3CCC(C)CC3)c3ccccc3n2)c1O | 2 | 19 | 0 | -5 | 2 | 56 | ·
Cc1ccc(C)n1-c1sc2c(c1C#N)CCCC2 | -28 | 15 | 1 | 10 | 3 | 63* | +
OC(COc1ccc(OCc2ccccc2)cc1)CN1CCOCC1 (centres undefined) | -5 | 7 | 1 | 8 | 2 | -17 | ·
CCOC(=O)COc1ccc2c3c(c(=O)oc2c1C)CCC3 | -32 | 9 | 4 | 0 | 4 | 0 | ·
O=S1(=O)N=C(N(CCO)/N=C/C=C/c2ccccc2)c2ccccc21 | -11 | 10 | -2 | 2 | 2 | 72* | +
Cc1ccc(-n2cc(-c3ccccc3)c3c(N4CCOCC4)ncnc32)cc1 | 1 | 12 | -2 | 4 | · | 69* | i
Cc1ccc(C)c2[nH]c(=O)c(CN(Cc3nnnn3C3CCCCC3)CC3CCCO3)cc12 (centres undefined) | -16 | 17 | 3 | -14 | 5 | 37 | ·
Cc1ccc(S(=O)(=O)NCC(=O)N(c2ccccc2)C(C(=O)NCc2ccccc2)c2ccco2)cc1 (centres undefined) | -11 | 7 | 0 | 3 | 5 | 68* | i
c1ccc(-c2noc(CN3CCN(C(c4ccccc4)c4ccccc4)CC3)n2)cc1 | -9 | 6 | -3 | -1 | 1 | 57 | i
CCOC(=O)c1sc(NCCOc2ccccc2C)nc1C | · | 13 | · | · | · | -50 | ·
Cc1nc(C(=O)Nc2cc(Cl)ccc2Cl)nn1-c1cc(OC(C)C)c(Cl)cc1Cl | -15 | 6 | -1 | -8 | 2 | 12 | ·
CCn1nc(C)c(CN(CCCn2ccnc2)Cc2ccccc2F)c1C | · | 10 | · | · | · | 18 | ·
CSc1nc2ccccc2n1Cc1cccc(F)c1 | -14 | 9 | 15 | -24 | 10 | 35 | ·
CCCCCOC(=O)c1[nH]c2c(c1C)C(=O)C(C(=O)OC)C(C)C2 (centres undefined) | -27 | 12 | 16 | -41 | 16 | 91* | +
CCc1n(CC)c2ccccc2[n+]1CC(O)COc1ccc(C)cc1 (centres undefined) | · | 7 | · | · | · | -2 | ·
